{"source": "ChEMBL document CHEMBL3797027", "about": "“Potent anti-proliferative actions of a non-diuretic glucosamine derivative of ethacrynic acid” (Bioorg Med Chem Lett, 2016)", "key": {"NCI-H1299 [1]": {"system": "NCI-H1299", "experiment": "Induction of ROS generation in human H1299 cells at 20 and 40 uM incubated for 3 hrs after pre-incubation with 3 mM NAC for 1 hr by DCFDA staining based flow cytometry", "type": "functional, cell-based", "in_short": "(§1)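 Cells were exposed for 3 h to compound, or to 25 µM H2O2 as positive control. Where indicated, 3 mM N-acetylcysteine was given 1 h before treatment. Pellets were stained with DCF-DA for 30 min, and intracellular ROS was read as fluorescence shift by flow cytometry against untreated controls.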"}, "HCT-116 [2]": {"system": "HCT-116", "experiment": "Induction of ROS generation in human HCT116 cells at 20 and 40 uM incubated for 3 hrs after pre-incubation with 3 mM NAC for 1 hr by DCFDA staining based flow cytometry", "type": "functional, cell-based", "in_short": "as §1"}, "MDA-MB-231 [3]": {"system": "MDA-MB-231", "experiment": "Induction of ROS generation in human MDA-MB-231 cells at 20 and 40 uM incubated for 3 hrs after pre-incubation with 3 mM NAC for 1 hr by DCFDA staining based fluorescence microscopy", "type": "functional, cell-based", "in_short": "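After 3 h exposure at different concentrations, DCFH-DA fluorescence was imaged by fluorescence microscopy. H2O2 (25 µM) served as positive control. In some wells, cells were pretreated with 3 mM N-acetylcysteine before compound addition.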"}, "NCI-H1299 [4]": {"system": "NCI-H1299", "experiment": "Increase in p21 (waf1/cip1) protein expression in p53 deficient human H1299 cells at 10 to 40 uM by Western blot method", "type": "functional, cell-based", "in_short": "(§2)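 H1299 (p53-null), HCT116 (p53 wild type) and MDA-MB-231 (p53 mutant) cells were treated, then lysates were immunoblotted for p53, p21, PUMA and PARP. β-Actin served as loading control.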"}, "NCI-H1299 [5]": {"system": "NCI-H1299", "experiment": "Increase in p21'cip1 protein expression in p53 deficient human H1299 cells at 10 to 40 uM by Western blot method", "type": "functional, cell-based", "in_short": "as §2"}, "NCI-H1299 [6]": {"system": "NCI-H1299", "experiment": "Increase in PUMA protein expression in p53 deficient human H1299 cells at 10 to 40 uM by Western blot method", "type": "functional, cell-based", "in_short": "as §2"}, "HCT-116 [7]": {"system": "HCT-116", "experiment": "Increase in p53 protein expression in wild type p53 expressing human HCT116 cells at 10 to 40 uM by Western blot method", "type": "functional, cell-based", "in_short": "as §2"}, "HCT-116 [8]": {"system": "HCT-116", "experiment": "Increase in p21 (waf1/cip1) protein expression in wild type p53 expressing human HCT116 cells at 10 to 40 uM by Western blot method", "type": "functional, cell-based", "in_short": "as §2"}, "HCT-116 [9]": {"system": "HCT-116", "experiment": "Increase in p21'cip1 protein expression in wild type p53 expressing human HCT116 cells at 10 to 40 uM by Western blot method", "type": "functional, cell-based", "in_short": "as §2"}, "HCT-116 [10]": {"system": "HCT-116", "experiment": "Increase in PUMA protein expression in wild type p53 expressing human HCT116 cells at 10 to 40 uM by Western blot method", "type": "functional, cell-based", "in_short": "as §2"}, "MDA-MB-231 [11]": {"system": "MDA-MB-231", "experiment": "Increase in p53 protein expression in p53 mutant expressing human MDA-MB-231 cells at 10 to 40 uM by Western blot method", "type": "functional, cell-based", "in_short": "as §2"}, "MDA-MB-231 [12]": {"system": "MDA-MB-231", "experiment": "Increase in p21'cip1 protein expression in p53 mutant expressing human MDA-MB-231 cells at 10 to 40 uM by Western blot method", "type": "functional, cell-based", "in_short": "as §2"}, "MDA-MB-231 [13]": {"system": "MDA-MB-231", "experiment": "Increase in cleaved PARP protein expression in p53 mutant expressing human MDA-MB-231 cells at 10 to 40 uM by Western blot method", "type": "functional, cell-based", "in_short": "as §2"}, "HCT-116 [14]": {"system": "HCT-116", "experiment": "Induction of cell cycle arrest in wild type p53 expressing human HCT116 cells assessed as accumulation at G2/M phase incubated for 24 hrs by propidium iodide staining based flow cytometry", "type": "functional"}, "MDA-MB-231 [15]": {"system": "MDA-MB-231", "experiment": "Induction of cell cycle arrest in p53 mutant expressing human MDA-MB-231 cells assessed as accumulation at G2/M phase incubated for 24 hrs by propidium iodide staining based flow cytometry", "type": "functional"}, "Mus musculus [16]": {"system": "Mus musculus", "experiment": "Toxicity in mouse assessed as induction of lethargy at 120 mg/kg/week for 2 weeks", "type": "organism-based", "settings": "in vivo, 336 h"}, "Mus musculus [17]": {"system": "Mus musculus", "experiment": "Toxic diuretic effect in 12 hrs fasted CD1 mouse assessed as increase in urine output at 10 mg/kg, ip measured 0 to 6 hrs post dose relative to untreated control", "type": "toxicity, organism-based", "settings": "in vivo", "in_short": "(§3)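 Female CD-1 mice fasted 12 h, then given compound IP at 10 mg/kg in PEG/EtOH/H2O (54:14:32). Vehicle control group included. Mice were housed singly in metabolic cages with free access to water. Voided urine was collected in graduated tubes under the cages over 0–6 h and 6–24 h after injection.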"}, "Mus musculus [18]": {"system": "Mus musculus", "experiment": "Toxic diuretic effect in 12 hrs fasted CD1 mouse assessed as increase in urine output at 10 mg/kg, ip measured 6 to 24 hrs post dose relative to untreated control", "type": "toxicity, organism-based", "settings": "in vivo", "in_short": "as §3"}, "[19]": {"experiment": "Cytotoxic activity against human H1299 cells assessed as inhibition of cell proliferation incubated for 72 hrs by MTT assay", "type": "functional, cell-based", "settings": "NCI-H1299, 72 h", "in_short": "(§4)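 MTT cell survival assay. IC50 is the concentration that inhibits tumour cell proliferation by 50%, read from cell survival curves. Values are given as mean ± SD of three independent experiments.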"}, "[20]": {"experiment": "Cytotoxic activity against human SF188 cells assessed as inhibition of cell proliferation incubated for 72 hrs by MTT assay", "type": "functional, cell-based", "settings": "SF-188, 72 h", "in_short": "as §4"}, "MDA-MB-231 [21]": {"system": "MDA-MB-231", "experiment": "Cytotoxic activity against human MDA-MB-231 cells assessed as inhibition of cell proliferation incubated for 72 hrs by MTT assay", "type": "functional, cell-based", "settings": "MDA-MB-231, 72 h", "in_short": "as §4"}, "[22]": {"experiment": "Cytotoxic activity against human HCT116 cells assessed as inhibition of cell proliferation incubated for 72 hrs by MTT assay", "type": "functional, cell-based", "settings": "HCT-116, 72 h", "in_short": "as §4"}, "[23]": {"experiment": "Potency index, ratio of IC50 for ethacrynic acid to IC50 for test compound for cytotoxic activity against human GBM10 cells assessed as inhibition of cell proliferation incubated for 72 hrs by MTT assay", "type": "functional", "in_short": "(§5)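 Index is the reference IC50 divided by the test IC50. Both IC50s were taken from MTT cell survival curves, each as mean ± SD of three independent experiments.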"}, "MDA-MB-231 [24]": {"system": "MDA-MB-231", "experiment": "Potency index, ratio of IC50 for ethacrynic acid to IC50 for test compound for cytotoxic activity against human MDA-MB-231 cells assessed as inhibition of cell proliferation incubated for 72 hrs by MTT assay", "type": "functional"}, "[25]": {"experiment": "Potency index, ratio of IC50 for ethacrynic acid to IC50 for test compound for cytotoxic activity against human HCT116 cells assessed as inhibition of cell proliferation incubated for 72 hrs by MTT assay", "type": "functional, HCT-116", "in_short": "as §5"}, "MDA-MB-231 [26]": {"system": "MDA-MB-231", "experiment": "Reduction in cellular total thiol levels in human MDA-MB-231 cells incubated for 3 hrs by Ellman's reagent based assay", "type": "functional, cell-based", "in_short": "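Cells exposed to 0–40 µM compound for 3 h, then trypsinized. Total thiols in cell extracts were quantified with Ellman's reagent.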"}, "NCI-H1299 [27]": {"system": "NCI-H1299", "experiment": "Induction of ROS generation in human H1299 cells at 20 and 40 uM incubated for 3 hrs by DCFDA staining based flow cytometry", "type": "functional, cell-based", "in_short": "as §1"}, "HCT-116 [28]": {"system": "HCT-116", "experiment": "Induction of ROS generation in human HCT116 cells at 20 and 40 uM incubated for 3 hrs by DCFDA staining based flow cytometry", "type": "functional, cell-based", "in_short": "as §1"}, "MDA-MB-231 [29]": {"system": "MDA-MB-231", "experiment": "Induction of ROS generation in human MDA-MB-231 cells at 20 and 40 uM incubated for 3 hrs by DCFDA staining based flow cytometry", "type": "functional, cell-based", "in_short": "as §1"}, "[30]": {"molecular_target": "Glutathione S-transferase P (Homo sapiens) (UniProt P09211)", "sequence (P09211 2-210 limits assumed)": "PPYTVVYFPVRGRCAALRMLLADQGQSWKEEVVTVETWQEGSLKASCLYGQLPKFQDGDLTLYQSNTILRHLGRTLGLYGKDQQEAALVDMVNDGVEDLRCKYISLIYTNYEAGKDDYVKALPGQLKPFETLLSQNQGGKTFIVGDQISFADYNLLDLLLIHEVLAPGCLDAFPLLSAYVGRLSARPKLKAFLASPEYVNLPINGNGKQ", "experiment": "Inhibition of GSTP1 in human HCT116 cells assessed as reduction in GST-pi activity at 50 uM pre-incubated for 3 hrs followed by chlorodinitrobenzene and reduced glutathione addition by photometric assay", "settings": "HCT-116"}}, "note": "The source made the active and inactive calls. The rule behind the calls is not given here."}
{"smiles": "C=C(CC)C(=O)c1ccc(OCC(=O)N[C@@H]2[C@@H](O)[C@H](O)[C@@H](CO)O[C@H]2O)c(Cl)c1Cl", "values": [{"measurement": "Activity", "setting": "NCI-H1299 [1]", "result": "inactive"}, {"measurement": "Activity", "setting": "HCT-116 [2]", "result": "inactive"}, {"measurement": "Activity", "setting": "MDA-MB-231 [3]", "result": "inactive"}, {"measurement": "Activity", "setting": "NCI-H1299 [4]", "result": "Active"}, {"measurement": "Activity", "setting": "NCI-H1299 [5]", "result": "Active"}, {"measurement": "Activity", "setting": "NCI-H1299 [6]", "result": "Active"}, {"measurement": "Activity", "setting": "HCT-116 [7]", "result": "Active"}, {"measurement": "Activity", "setting": "HCT-116 [8]", "result": "Active"}, {"measurement": "Activity", "setting": "HCT-116 [9]", "result": "Active"}, {"measurement": "Activity", "setting": "HCT-116 [10]", "result": "Active"}, {"measurement": "Activity", "setting": "MDA-MB-231 [11]", "result": "Active"}, {"measurement": "Activity", "setting": "MDA-MB-231 [12]", "result": "Active"}, {"measurement": "Activity", "setting": "MDA-MB-231 [13]", "result": "Active"}, {"measurement": "Activity", "setting": "HCT-116 [14]", "result": "Dose-dependent effect"}, {"measurement": "Activity", "setting": "MDA-MB-231 [15]", "result": "Dose-dependent effect"}, {"measurement": "Activity", "setting": "Mus musculus [16]", "result": "Non-toxic"}, {"measurement": "Activity", "setting": "Mus musculus [17]", "result": "Non-toxic"}, {"measurement": "Activity", "setting": "Mus musculus [18]", "result": "Non-toxic"}, {"measurement": "IC50", "setting": "[19]", "result": 11.5, "unit": "µM"}, {"measurement": "IC50", "setting": "[20]", "result": 12.3, "unit": "µM"}, {"measurement": "IC50", "setting": "MDA-MB-231 [21]", "result": 12.2, "unit": "µM"}, {"measurement": "IC50", "setting": "[22]", "result": 10.3, "unit": "µM"}, {"measurement": "Ratio IC50", "setting": "[23]", "result": 3}, {"measurement": "Ratio IC50", "setting": "MDA-MB-231 [24]", "result": 3}, {"measurement": "Ratio IC50", "setting": "[25]", "result": 3}, {"measurement": "Activity", "setting": "MDA-MB-231 [26]", "result": "Dose-dependent effect"}, {"measurement": "Activity", "setting": "NCI-H1299 [27]", "result": "Active"}, {"measurement": "Activity", "setting": "HCT-116 [28]", "result": "Active"}, {"measurement": "Activity", "setting": "MDA-MB-231 [29]", "result": "Active"}, {"measurement": "Imax", "setting": "[30]", "result": 60, "unit": "%"}]}
